ChEMBL document CHEMBL1123440, “Mitomycin C analogues with increased metal complexing ability” (J Med Chem, 1986)

What was measured:
P388 [1] = assay: Antitumor activity against P-388 leukemia in mice, activity is expressed as Optimal dose; assay type: functional, Mus musculus
Procedure, shortened: (§1)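 P388 ascites, 10⁶ cells implanted ip in female CDF1 mice. Six mice per dose of analogue, with 10 saline-injected controls. Each test group carried its own mitomycin C positive control, six mice per dose. Read-out is median survival time (MST). %T/C = MST treated/MST control × 100, taken at the optimal dose. MED is the dose giving %T/C 125. 30-day survivors were counted.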

P388 [2] = assay: Antitumor activity against P-388 leukemia in mice, activity is expressed as Minimum effective dose; assay type: functional; conditions: Mus musculus, read-out: MED; procedure, shortened: as §1
P388 [3] = assay: (§2) Antitumor activity against P-388 leukemia in mice, activity is expressed as maximum effect (% T/C) = MST(median survival time) treated/ MST control in the presence of compound only; assay type: functional, Mus musculus; procedure, shortened: as §1
P388 [4] = assay: Antitumor activity against P-388 leukemia in mice, activity is expressed as maximum effect (% T/C) = MST(median survival time) treated/ MST control in the present of Mitomycin C; assay type: functional, Mus musculus; procedure, shortened: as §1
[5] = Partition coefficient (logP); assay type: physicochemical; conditions: octanol/water
Procedure, shortened: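 Shake-flask distribution between n-octanol and water containing phosphate buffer at pH 7.4, run by the Hansch method.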

[6] = Ratio value, Optimal dose / Minimum effective dose; assay type: functional
Procedure, shortened: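 Therapeutic ratio from the P388 ip survival test in female CDF1 mice (10⁶ ascites cells). Calculated as optimal dose divided by minimum effective dose. The minimum effective dose is the dose giving %T/C 125.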

Mus musculus [7] = species: Mus musculus; assay: as §2; assay type: functional; procedure, shortened: as §1
Mus musculus [8] = species: Mus musculus; assay: Compound was tested for antitumor activity against P-388 leukemia in mice, activity is expressed as maximum effect (% T/C) = MST(median survival time) treated/ MST control in the pr; assay type: functional; procedure, shortened: as §1
Mus musculus [9] = species: Mus musculus; assay: Compound was tested for antitumor activity against P-388 leukemia in mice, activity is expressed as Optimal dose; 3.2-4.8; assay type: functional
Mus musculus [10] = species: Mus musculus; assay: Compound was tested for antitumor activity against P-388 leukemia in mice, activity is expressed as maximum effect (% T/C) = MST(median survival time) treated/ MST control in the presence of compound only; 132->344; assay type: functional; procedure, shortened: as §1

COC(=O)C(CCSC)NC1=C(C)C(=O)C2=C(C1=O)C(COC(N)=O)[C@@]1(OC)C3NC3CN21 (stereo partly drawn)
OD (P388 [1]): 6.4 mg/kg
minimal effective dose (P388 [2]): 3.2 mg/kg
T/C (P388 [3]): 131%
T/C (P388 [4]): 250%

CO[C@@]12C(COC(N)=O)C3=C(C(=O)C(C)=C(NCc4ccccn4)C3=O)N1CC1NC12 (stereo partly drawn)
logP [5]: -0.09
OD (P388 [1]): 25.6 mg/kg
minimal effective dose (P388 [2]): 1.6 mg/kg
T/C (P388 [3]): 233%
Ratio [6]: 16
T/C (P388 [4]): 272%

CO[C@@]12C(COC(N)=O)C3=C(C(=O)C(C)=C(NCCc4ccncc4)C3=O)N1CC1NC12 (stereo partly drawn)
logP [5]: 0.31
OD (P388 [1]): 25.6 mg/kg
minimal effective dose (P388 [2]): 3.2 mg/kg
T/C (Mus musculus [7]): 167%
Ratio [6]: 8
T/C (P388 [4]): 233%

CO[C@@]12C(COC(N)=O)C3=C(C(=O)C(C)=C(NCC(O)CN)C3=O)N1CC1NC12 (stereo partly drawn)
OD (P388 [1]): 12.8 mg/kg
minimal effective dose (P388 [2]): 12.8 mg/kg
T/C (P388 [3]): 122%
T/C (P388 [4]): >344%

CO[C@@]12C(COC(N)=O)C3=C(C(=O)C(C)=C(N(CCN)CCN)C3=O)N1CC1NC12 (stereo partly drawn)
OD (P388 [1]): 25.6 mg/kg
minimal effective dose (P388 [2]): 3.2 mg/kg
T/C (P388 [3]): 129%
Ratio [6]: 8
T/C (P388 [4]): 276%

CO[C@@]12C(COC(N)=O)C3=C(C(=O)C(C)=C(NCCOCCO)C3=O)N1CC1NC12 (stereo partly drawn)
logP [5]: -0.71
OD (P388 [1]): 25.6 mg/kg
minimal effective dose (P388 [2]): 0.4 mg/kg
T/C (P388 [3]): 181%
Ratio [6]: 64
T/C (P388 [4]): 213%

CO[C@@]12C(COC(N)=O)C3=C(C(=O)C(C)=C(NCC(O)CO)C3=O)N1CC1NC12 (stereo partly drawn)
OD (P388 [1]): 25.6 mg/kg
minimal effective dose (P388 [2]): 6.4 mg/kg
T/C (P388 [3]): 175%
Ratio [6]: 4
T/C (P388 [4]): 205%

CO[C@@]12C(COC(N)=O)C3=C(C(=O)C(C)=C(NCCCN)C3=O)N1CC1NC12 (stereo partly drawn)
logP [5]: -1.3
OD (P388 [1]): 25.6 mg/kg
minimal effective dose (P388 [2]): 6.4 mg/kg
T/C (P388 [3]): 147%
Ratio [6]: 4
T/C (P388 [4]): 279%

CO[C@@]12C(COC(N)=O)C3=C(C(=O)C(C)=C(NCCC(N)C(=O)O)C3=O)N1CC1NC12 (stereo partly drawn)
OD (P388 [1]): 25.6 mg/kg
minimal effective dose (P388 [2]): 6.4 mg/kg
T/C (P388 [3]): 139%
T/C (P388 [4]): 206%

CO[C@@]12C(COC(N)=O)C3=C(C(=O)C(C)=C(NCCc4ccco4)C3=O)N1CC1NC12 (stereo partly drawn)
OD (P388 [1]): 25.6 mg/kg
minimal effective dose (P388 [2]): 1.6 mg/kg
T/C (P388 [3]): 328%
Ratio [6]: 16
T/C (P388 [4]): 156%

CO[C@@]12C(COC(N)=O)C3=C(C(=O)C(C)=C(NCCCCN=C(N)N)C3=O)N1CC1NC12 (stereo partly drawn)
OD (P388 [1]): 25.6 mg/kg
minimal effective dose (P388 [2]): 1.6 mg/kg
T/C (P388 [3]): 156%
Ratio [6]: 16
T/C (P388 [4]): 263%

CO[C@@]12C(COC(N)=O)C3=C(C(=O)C(C)=C(NCCNCCN)C3=O)N1CC1NC12 (stereo partly drawn)
logP [5]: -1.14
T/C (P388 [3]): 100%
T/C (P388 [4]): 178%

CO[C@@]12C(COC(N)=O)C3=C(C(=O)C(C)=C(N(C)CCc4ccccn4)C3=O)N1CC1NC12 (stereo partly drawn)
logP [5]: 0.37
OD (P388 [1]): 12.8 mg/kg
minimal effective dose (P388 [2]): < 0.2 mg/kg
T/C (P388 [3]): 300%
Ratio [6]: > 64
T/C (P388 [4]): 319%

CO[C@@]12C(COC(N)=O)C3=C(C(=O)C(C)=C(NCCCN(CCO)CCO)C3=O)N1CC1NC12 (stereo partly drawn)
logP [5]: -0.36
OD (P388 [1]): 25.6 mg/kg
minimal effective dose (P388 [2]): 25.6 mg/kg
T/C (P388 [3]): 137%
Ratio [6]: 1
T/C (P388 [4]): 279%

CO[C@@]12C(COC(N)=O)C3=C(C(=O)C(C)=C(NCCc4ccccn4)C3=O)N1CC1NC12 (stereo partly drawn)
logP [5]: -0.09
OD (P388 [1]): 25.6 mg/kg
minimal effective dose (P388 [2]): 0.2 mg/kg
T/C (P388 [3]): >375%
Ratio [6]: 128
T/C (Mus musculus [8]): 319%

CO[C@@]12C(COC(N)=O)C3=C(C(=O)C(C)=C(NCCNCCO)C3=O)N1CC1NC12 (stereo partly drawn)
logP [5]: -0.57
OD (P388 [1]): 12.8 mg/kg
minimal effective dose (P388 [2]): 12.8 mg/kg
T/C (P388 [3]): 133%
Ratio [6]: 1
T/C (P388 [4]): 156%

CO[C@@]12[C@H](COC(N)=O)C3=C(C(=O)C(C)=C(N)C3=O)N1C[C@@H]1N[C@@H]12 [MITOMYCIN]
minimal effective dose (P388 [2]): 0.2 mg/kg
Ratio [6]: 24
OD (Mus musculus [9]): 3.2 mg/kg
T/C (Mus musculus [10]): 132%

CO[C@@]12C(COC(N)=O)C3=C(C(=O)C(C)=C(NC(CO)C(=O)O)C3=O)N1CC1NC12 (stereo partly drawn)
OD (P388 [1]): 25.6 mg/kg
minimal effective dose (P388 [2]): 6.4 mg/kg
T/C (P388 [3]): 138%
T/C (P388 [4]): 263%

CO[C@@]12C(COC(N)=O)C3=C(C(=O)C(C)=C(NCCC(=O)O)C3=O)N1CC1NC12 (stereo partly drawn)
OD (P388 [1]): 25.6 mg/kg
minimal effective dose (P388 [2]): 25.6 mg/kg
T/C (P388 [3]): 133%
T/C (P388 [4]): 194%

CO[C@@]12C(COC(N)=O)C3=C(C(=O)C(C)=C(NC(CCN=C(N)N)C(=O)O)C3=O)N1CC1NC12 (stereo partly drawn)
OD (P388 [1]): 25.6 mg/kg
minimal effective dose (P388 [2]): 6.4 mg/kg
T/C (P388 [3]): 138%
T/C (P388 [4]): 263%

CO[C@@]12C(COC(N)=O)C3=C(C(=O)C(C)=C(NCCNc4ccc([N+](=O)[O-])cn4)C3=O)N1CC1NC12 (stereo partly drawn)
logP [5]: 0.77
OD (P388 [1]): 12.8 mg/kg
minimal effective dose (P388 [2]): 2.6 mg/kg
T/C (P388 [3]): 144%
Ratio [6]: 8
T/C (P388 [4]): 250%

CCOC(=O)C(CO)NC1=C(C)C(=O)C2=C(C1=O)C(COC(N)=O)[C@@]1(OC)C3NC3CN21 (stereo partly drawn)
OD (P388 [1]): 25.6 mg/kg
minimal effective dose (P388 [2]): 3.2 mg/kg
T/C (P388 [3]): 156%
T/C (P388 [4]): 194%

CO[C@@]12C(COC(N)=O)C3=C(C(=O)C(C)=C(NCCc4c[nH]cn4)C3=O)N1CC1NC12 (stereo partly drawn)
logP [5]: -0.19
OD (P388 [1]): 25.6 mg/kg
minimal effective dose (P388 [2]): 1.6 mg/kg
T/C (P388 [3]): 163%
Ratio [6]: 16
T/C (P388 [4]): 213%

CO[C@@]12C(COC(N)=O)C3=C(C(=O)C(C)=C(NC(C)C(=O)O)C3=O)N1CC1NC12 (stereo partly drawn)
OD (P388 [1]): 12.8 mg/kg
T/C (P388 [3]): 109%
T/C (P388 [4]): 132%
